Assay outcomes as filed in PubChem.
Compounds with a hit are over-represented: about 1.7% of the library has one in this group of screens.
PP5 inh – inhibitors of human protein phosphatase 5 (PP5); purified PP5c, OMFP substrate fluorescence; inhibition, % at 6.7 µM; actives 0.18% (n = 320,000); AID 1987;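 active = inhibition above the campaign's mean inhibition across all tested compounds plus 3 SD, cut at about 9.5% in these data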
T cell HTS – modulates CD8 T cell binding to vesicles; 2C CD8+ T cell-vesicle binding, flow cytometry; stronger effect = lower value; response (vesicle binding), % at 7 µM; actives 0.068% (n = 330,000);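 active = response, share of CD8 T cells binding vesicles, and their 90th percentile fluorescence all below set limits, cut at about 80% in these data, passing the limit was not always enough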;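 note: values below 100% mean blocked vesicle binding to the CD8+ T cells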
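Material: 2C TCR transgenic mouse naive CD8+ T cells, MACS-purified. Also added: QL9-charged Drosophila Ld/ICAM-1/B7-1 vesicles. Timing: binding 1.5 h at 37 °C. Measured by: high-throughput flow cytometry with anti-B7-1 and anti-CD8 staining. Read-out: percent CD8+ FL2 mean versus row control. Controls: Unloaded micro-vesicles (low), QL9 vesicles with 0.7% DMSO (high).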
PP1 inh – blocks human PP1-alpha phosphatase, a PP5 counter-screen; P62136; purified PP1alpha, OMFP fluorescence; inhibition, % at 6.7 µM; actives 0.9% (n = 320,000); AID 2235;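 active = inhibition above the mean inhibition of all tested compounds plus 3 SD, computed separately for each screening campaign, cut at about 15% in these data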
Target sequence (P62136 whole entry, looked up): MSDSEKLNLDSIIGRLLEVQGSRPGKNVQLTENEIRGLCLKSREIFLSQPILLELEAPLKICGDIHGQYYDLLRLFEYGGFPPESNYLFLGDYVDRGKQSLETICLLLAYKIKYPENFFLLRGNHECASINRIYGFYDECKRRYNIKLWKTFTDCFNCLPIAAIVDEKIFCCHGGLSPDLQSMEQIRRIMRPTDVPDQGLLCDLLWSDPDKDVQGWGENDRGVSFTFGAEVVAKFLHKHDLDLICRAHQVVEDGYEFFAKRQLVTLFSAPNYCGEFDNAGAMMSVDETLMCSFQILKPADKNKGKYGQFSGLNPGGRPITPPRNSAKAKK
m5-HT2A agonist – activates the mouse 5-HT2A serotonin receptor; actives 0.66% (n = 360,000); AID 624169; P35363; CHO-K1 mHTR2A beta-arrestin complementation, luminescence; percent of 30 µM serotonin response; activation, % at 7.6 µM;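 active = activation above a run cutoff, the mean activation of all tested compounds plus 3 SD, cut at about 14% in these data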
GASC-1 inh – human JMJD2C demethylase inhibition; inhibition, % at 2.35 µM; GST-JMJD2C(1-420) H3K9me3 demethylation, DELFIA europium; Q9H3R0; AID 2099; actives 0.069% (n = 330,000);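 active = more than half of a compound's replicate wells show inhibition beyond 50%, single wells judged on their own value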;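 note: signal counts dimethyl H3K9 product captured on neutravidin plate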
MOR ag counter – activates human mu opioid receptor in HTR2A counterscreen. shares compounds with m5-HT2A agonist. actives 5.3% (n = 2,300). U2OS OPRM1 beta-arrestin PathHunter, luminescence; DMSO 0%, DAMGO 9.3 µM 100%. AID 624380. activation, % at 9.3 µM;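 active = mean activation above the mean of DMSO-only wells plus 3 SD, cut at about 0.5% in these data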
Target sequence (P35372 whole entry, looked up): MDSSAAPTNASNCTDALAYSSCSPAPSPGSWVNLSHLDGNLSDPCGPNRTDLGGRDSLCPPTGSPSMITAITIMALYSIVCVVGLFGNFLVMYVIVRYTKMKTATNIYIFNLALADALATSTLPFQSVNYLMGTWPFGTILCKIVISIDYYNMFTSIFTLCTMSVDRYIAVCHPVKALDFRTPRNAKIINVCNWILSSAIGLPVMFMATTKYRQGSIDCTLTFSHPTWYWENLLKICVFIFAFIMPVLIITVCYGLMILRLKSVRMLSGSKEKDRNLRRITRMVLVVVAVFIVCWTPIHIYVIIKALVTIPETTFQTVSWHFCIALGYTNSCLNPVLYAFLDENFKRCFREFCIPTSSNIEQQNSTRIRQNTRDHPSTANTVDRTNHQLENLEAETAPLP
m5-HT2A ag conf – mouse HTR2A agonism confirmed; shares compounds with m5-HT2A agonist; CHO-K1 PathHunter beta-arrestin recruitment, luminescence; DMSO 0%, 30 µM serotonin 100%; activation, % at 7.6 µM; actives 19% (n = 2,300);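 active = mean activation across triplicates above the hit threshold derived in the original primary screen, cut at about 15% in these data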
Large screens that a line does not name were inactive (follow-up assays come after a bar, where shown).

CSc1ncc(C(=O)Nc2cc(C)ccc2C)c(C)n1	none (no result: PP5 inh, PP1 inh)
CC(C)c1ccc(NC(=O)C2Cc3c(-c4cccc(C(N)=O)c4)ccnc3O2)cc1 (configuration not stated)	none (no result: PP5 inh, T cell HTS, PP1 inh, GASC-1 inh)
CC1CC(C)(C)NC(=S)N1CCCC(=O)NCc1ccccc1 (configuration not stated)	m5-HT2A agonist 15 | MOR ag counter inactive | m5-HT2A ag conf inactive
CN1OC[C@@H]2CN(Cc3cc(Cl)cc(Cl)c3)[C@H](c3cccc(Oc4ccccc4)c3)C[C@@H]21	m5-HT2A agonist 14.8 (no result: PP5 inh, T cell HTS, PP1 inh, GASC-1 inh) | MOR ag counter inactive | m5-HT2A ag conf inactive
Cc1[nH]c2ccccc2c1C(=O)C(=O)NCCc1c[nH]c2ccccc12	m5-HT2A agonist 15.1 | MOR ag counter inactive | m5-HT2A ag conf inactive
CC(NC(=O)c1ccccc1Cl)C(=O)OCc1cn2cc(Cl)ccc2n1 (configuration not stated)	none (no result: PP5 inh, PP1 inh)
CCOc1cc(/C=C(\C#N)C(=O)Nc2cccc(C(=O)O)c2)ccc1OCc1ccccc1Cl	none
COc1cc(/C=N/NC(=O)C2C3CCCCC32C)cc(Br)c1O (configuration not stated)	none
O=C(Cn1cnc([N+](=O)[O-])c1)c1ccc(Cl)cc1	none
O=C(Nc1cc(-c2ccccc2)[nH]n1)c1ccccc1F	none
CCOC(=O)C(NC(=O)C1C(C)N1S(=O)(=O)c1ccc(C)cc1)C(=O)OCC (configuration not stated)	m5-HT2A agonist 16.4 | MOR ag counter inactive | m5-HT2A ag conf inactive
COc1ccc(S(=O)(=O)N2CCOC2CNC(=O)C(=O)NCCCN2CCCC2=O)cc1OC (configuration not stated)	none (no result: PP5 inh, T cell HTS, PP1 inh, GASC-1 inh)
COc1ccc(N2CCN(C(=O)CCS(=O)(=O)c3ccc4c(c3)CCN4C(=O)C3CC3)CC2)cc1	m5-HT2A agonist 15.8 | MOR ag counter inactive | m5-HT2A ag conf inactive
CCOC(=O)N1CCN(C(=O)c2ccc(CS(=O)Cc3ccccc3Cl)o2)CC1 (configuration not stated)	none
Cc1ccc(NS(=O)(=O)c2c(C)[nH]c(C)c2C(=O)N2CCCCC2)c(Cl)c1	none
CCOC(=O)NC(=O)COC(=O)CNC(=O)c1cccc(OC)c1	m5-HT2A agonist 20 | MOR ag counter inactive | m5-HT2A ag conf inactive
Cc1cccc(C)c1OCc1cc(C(=O)N2CCCC2c2nonc2C)no1 (configuration not stated)	m5-HT2A agonist 14 | MOR ag counter inactive | m5-HT2A ag conf inactive
O=C(NC1CCOCC1)C1CCC(=O)N(Cc2cccc(C(F)(F)F)c2)C1 (configuration not stated)	none
CC(=O)N1C[C@H]2CON(C)[C@H]2C[C@H]1c1ccccc1Br	m5-HT2A agonist 18.4 (no result: PP5 inh, T cell HTS, PP1 inh, GASC-1 inh) | MOR ag counter inactive | m5-HT2A ag conf inactive
COc1ccc(CCC(=O)NC2CCCc3ccccc32)cc1OC (configuration not stated)	none
COc1ccc(C)cc1NC(=O)C1CCN(S(=O)(=O)c2cccc3cccnc23)CC1	none
O=C(Nc1nc2ccccc2s1)c1ccc(F)cc1	m5-HT2A agonist 52.7 | MOR ag counter inactive | m5-HT2A ag conf inactive
COc1ccc(CCNC(=O)C(=O)NCC2OCCN2S(=O)(=O)c2ccc(C)cc2)cc1 (configuration not stated)	none
O=S1(=O)CCC(NC(=S)N2CCCCC2)C1 (configuration not stated)	m5-HT2A agonist 17 | MOR ag counter inactive | m5-HT2A ag conf inactive
CC(=O)NCCNC(=O)C1(C)Cc2c(-c3ccc(C(N)=O)cc3)ccnc2O1 (configuration not stated)	m5-HT2A agonist 23.6 (no result: PP5 inh, T cell HTS, PP1 inh, GASC-1 inh) | MOR ag counter inactive | m5-HT2A ag conf inactive
NS(=O)(=O)c1ccc(NC(=O)COC(=O)C2CC(=O)N(Cc3ccccc3)C2)cc1 (configuration not stated)	m5-HT2A agonist 15.7 | MOR ag counter inactive | m5-HT2A ag conf inactive
Cc1cc(CNC(=O)c2cccc(OC3CCN(S(=O)(=O)N(C)C)CC3)c2)on1	m5-HT2A agonist 15 | MOR ag counter inactive | m5-HT2A ag conf inactive
NC(=S)NN=C1C=CCCC1	m5-HT2A agonist 19 (no result: PP5 inh, T cell HTS, PP1 inh, GASC-1 inh) | MOR ag counter inactive | m5-HT2A ag conf inactive
CC(=O)c1cccc(Nc2cc(C)nc3c(C)cc(C)cc23)c1	none
O=C(CCN1N=C(c2ccccc2)CCC1=O)NC1CCCC1	m5-HT2A agonist 19 | MOR ag counter inactive | m5-HT2A ag conf inactive
Cc1cccc(N2C(=O)C3C4C=CC(C4)C3C2=O)c1 (configuration not stated)	m5-HT2A agonist 22, GASC-1 inh 54 | MOR ag counter inactive | m5-HT2A ag conf inactive
CCOc1ccc(N2C(=O)CC(N(CCc3ccc(OC)cc3)C(=O)/C=C/C(=O)O)C2=O)cc1 (configuration not stated)	m5-HT2A agonist 17 | MOR ag counter inactive | m5-HT2A ag conf inactive
CC(C)C[C@H]1C(=O)N2CCC[C@H]2[C@]2(O)O[C@](NC(=O)[C@@H]3C=C4c5cccc6[nH]c(Br)c(c56)CC4N(C)C3)(C(C)C)C(=O)N12 (some centres not stated)	m5-HT2A agonist 41 | MOR ag counter inactive | m5-HT2A ag conf 127
C[C@H]1CN([C@@H](C)CO)C(=O)CCCn2cc(nn2)CO[C@@H]1CN(C)C(=O)Nc1cccc(Oc2ccccn2)c1	none (no result: PP5 inh, T cell HTS, PP1 inh, GASC-1 inh)
CCN1CCN(CCNC(=O)c2ccc(CS(=O)c3ccc(Br)cc3)o2)CC1 (configuration not stated)	none
CCCOc1ccc(NC(=O)CCC(=O)NC(C)c2ccccc2)cc1 (configuration not stated)	none
CC(NC(=O)c1nn(C)c(=O)c2ccccc12)c1ccc(F)cc1 (configuration not stated)	m5-HT2A agonist 15 | MOR ag counter inactive | m5-HT2A ag conf inactive
N=c1sccn1CC(=O)Nc1cccc2ccccc12	m5-HT2A agonist 20 | MOR ag counter inactive | m5-HT2A ag conf inactive
CSc1nc(SCC(=O)NCc2ccco2)c2c3c(sc2n1)COC(C)(C)C3	m5-HT2A agonist 19.4 | MOR ag counter inactive | m5-HT2A ag conf inactive
CC(C)CC(=O)Nc1nnc(SCC(=O)NCc2ccc3c(c2)OCO3)s1	m5-HT2A agonist 15 | MOR ag counter inactive | m5-HT2A ag conf inactive
COc1ccc(NC(=O)CSc2n[nH]c(-c3ccccn3)n2)cc1	none
CCOC(=O)c1ccc(NC(=O)CCS(=O)(=O)Cc2ccccc2)cc1	m5-HT2A agonist 15.3 | MOR ag counter inactive | m5-HT2A ag conf inactive
COc1coc(/C=C/C(=O)O)cc1=O	m5-HT2A agonist 22 | MOR ag counter inactive | m5-HT2A ag conf inactive
Cc1c(-c2ccccc2)[nH]n2c(=O)c3c(nc12)CCCC3	m5-HT2A agonist 44 | MOR ag counter inactive | m5-HT2A ag conf 15
